Experimental data published in the RNAGym collection of RNA variant scans (doi:10.1126/science.aae0568).
Fewer inactive variants are shown than the library holds.

B1: tRNA (parent)
chain: GUUCCGUUGGCGUAAUGGUAACGCGUCUCCCUCCUAAGGAGAAGACUGCGGGUUCGAGUCCCGUACGGAACG

Variants of: B1
Assay: yeast fitness relative to wild type (ratio to wild type); higher = fitter; tRNA-Arg(CCU), competitive growth, 37 C, YPD
In short: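 Genotype frequency changes were the basis for Darwinian fitness relative to wild type. The frequencies came from 100-nucleotide paired-end sequencing of gene amplicons from the start population and each end population of pooled yeast strains with tRNA-Arg(CCU) gene variants at the native locus. Competition ran in YPD at 37°C for 24 hours in six replicates, genotypes needed ≥ 100 starting reads, and estimates < 0.5 were set to 0.5.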

C11A C62G G63A and C11G U28A A65U A69U cannot be ordered by yeast fitness: ≤ 0.5 for the first, ≤ 0.5 for the second.

First: C11A C27U C30A A43C C60U
Second: C11G C31U C33U
The yeast fitness of the first is lower: ≤ 0.5 for the first, 0.509 for the second.

First: C11A C31A U32C G44C A65G
Second: C11A C22G C29G C62U
The yeast fitness of the first is lower: ≤ 0.5 for the first, 0.57 for the second.

C11A U53A C62G and C11A A14G C24U G41C A42G C55G cannot be ordered by yeast fitness: ≤ 0.5 for the first, ≤ 0.5 for the second.

C11A C27G C61G G68A and C11G C55G A57C cannot be ordered by yeast fitness: ≤ 0.5 for the first, ≤ 0.5 for the second.

First: C11A A15G C49U
Second: C11A U26C C29G C31U
The yeast fitness of the first is lower: 0.55 for the first, 0.655 for the second.

First: C11A A42C G51A A69C
Second: C11G C49U C61A
The yeast fitness of the first is lower: ≤ 0.5 for the first, 0.582 for the second.

Compared with C11A U59A G67C A69C, C11G U35A C66U is higher in yeast fitness: ≤ 0.5 for the first, 0.51 for the second.

First: C11G G48A C49G
Second: C11G G12C A20G A43G A45C A69U
The yeast fitness of the first is higher: 0.587 for the first, ≤ 0.5 for the second.

Going from C11A U28G C33A A42C to C11G U59C, the yeast fitness rises from ≤ 0.5 to 0.589.

C11G U32A C33G C34A A57C and C11A A20G C46U G50C C60A cannot be ordered by yeast fitness: ≤ 0.5 for the first, ≤ 0.5 for the second.

C11G U26A U35A G67C and C11G C24G C30U A43U C60G A65C cannot be ordered by yeast fitness: ≤ 0.5 for the first, ≤ 0.5 for the second.

First: C11G C22U C27U U47A G52C
Second: C11G C29G C33U C46A C49G
The yeast fitness of the first is higher: 0.67 for the first, 0.564 for the second.

Compared with C11G U35C A43C G52C U54A, C11G G12A C60U A70G is lower in yeast fitness: 0.644 for the first, ≤ 0.5 for the second.

C11G C49A G67C and C11A C27A C55U cannot be ordered by yeast fitness: ≤ 0.5 for the first, ≤ 0.5 for the second.

First: C11A A45G
Second: C11G A15C C34U A65C
The yeast fitness of the first is higher: 0.603 for the first, ≤ 0.5 for the second.

First: C11G G23C A36U G44C G68A
Second: C11A A14U C27U
The yeast fitness of the first is higher: 0.717 for the first, ≤ 0.5 for the second.

Compared with C11G G25A G56A C60A C62U G68C, C11G C22U U53C G68C is higher in yeast fitness: ≤ 0.5 for the first, 0.521 for the second.

C11A A37C C49G C55G and C11G A15U C22U A42G cannot be ordered by yeast fitness: ≤ 0.5 for the first, ≤ 0.5 for the second.

First: C11G C24G C27A U28C G67A
Second: C11A U32C C49U
The yeast fitness of the first is lower: ≤ 0.5 for the first, 0.606 for the second.

Compared with C11G C46G, C11G C46A is lower in yeast fitness: 0.75 for the first, 0.576 for the second.

First: G10C G41A C62U
Second: G10U G48A A70U
The yeast fitness of the first is lower: ≤ 0.5 for the first, 0.649 for the second.

Going from G10C G52A to G10C U54C G56A, the yeast fitness falls from 0.666 to ≤ 0.5.

Going from C11G C66U to C11G C66A, the yeast fitness falls from 0.615 to ≤ 0.5.

Compared with C11A G17A, C11G A14G C24G G67C is lower in yeast fitness: 0.579 for the first, ≤ 0.5 for the second.

Going from C11A C27U C33U U35C to C11G G23C A37G A57C, the yeast fitness rises from 0.634 to 0.979.

First: G10C G51C A65C C66U
Second: C11G A40C
The yeast fitness of the first is lower: ≤ 0.5 for the first, 0.6 for the second.

C11A G18C A45C A57C G68C and C11G G17C C34A A43C G56C cannot be ordered by yeast fitness: ≤ 0.5 for the first, ≤ 0.5 for the second.

Going from C11G G41C to C11G A15C C46G U59A, the yeast fitness falls from 0.662 to ≤ 0.5.

First: C11A C27U C31U C34G A40G
Second: G10C U47A G48A
The yeast fitness of the first is lower: ≤ 0.5 for the first, 0.568 for the second.

C11G C60G A65C and C11A A15C U26A C29U C33A G38C C55A C60U cannot be ordered by yeast fitness: ≤ 0.5 for the first, ≤ 0.5 for the second.

Going from G10C U32C C33A to G10U C31U, the yeast fitness rises from ≤ 0.5 to 0.78.

First: C11G U26C G67C A69C
Second: C11G C27U U28A
The yeast fitness of the first is lower: ≤ 0.5 for the first, 0.537 for the second.

Compared with C11G U26A, C11G G12A C24A C30G G44C C61G is lower in yeast fitness: 0.583 for the first, ≤ 0.5 for the second.

First: C11A A40C
Second: C11A G18A
The yeast fitness of the first is higher: 0.708 for the first, 0.58 for the second.

C11A C30G C31U U32C G52A U59C and C11A G25C C29U cannot be ordered by yeast fitness: ≤ 0.5 for the first, ≤ 0.5 for the second.

Going from C11A A21C C55U C62U G67C to C11G C30U A37C A70U, the yeast fitness falls from 0.529 to ≤ 0.5.

C11G A36U A42G A43C C49U A57U A65C and C11G C27U C33U A65C G67A cannot be ordered by yeast fitness: ≤ 0.5 for the first, ≤ 0.5 for the second.

Compared with C11G U13G A21G G63A, C11A U53C is higher in yeast fitness: ≤ 0.5 for the first, 0.556 for the second.

First: C11A U53A
Second: C11A C31G A42U C62U U64A
The yeast fitness of the first is higher: 0.59 for the first, ≤ 0.5 for the second.

Compared with C11G A21G A57G, C11A C34G G50A is higher in yeast fitness: ≤ 0.5 for the first, 0.681 for the second.

C11G U19A C31U A43G G52C and C11G A14U C22A C29G C34A cannot be ordered by yeast fitness: ≤ 0.5 for the first, ≤ 0.5 for the second.

First: C11G C46U C49A C55U A69U
Second: C11G A14G A15U G23C U53A C62U
The yeast fitness of the first is higher: 0.536 for the first, ≤ 0.5 for the second.

Going from G10C U13A C31A to C11A U19G A36G C66U, the yeast fitness falls from 0.594 to ≤ 0.5.

C11G C22G A45C and C11G A37C A42G C66G G68U cannot be ordered by yeast fitness: ≤ 0.5 for the first, ≤ 0.5 for the second.

Going from C11G C24U C55G to C11G G12A G41C C66A G67C, the yeast fitness rises from ≤ 0.5 to 0.596.

First: C11A C55G
Second: C11A C29U A43C A65U
The yeast fitness of the first is higher: 0.535 for the first, ≤ 0.5 for the second.

Compared with C11A G23A G63C, C11A C62U is higher in yeast fitness: 0.551 for the first, 0.616 for the second.

C11A C62A and G10C U26A C27U A42G A70G cannot be ordered by yeast fitness: ≤ 0.5 for the first, ≤ 0.5 for the second.

Going from C11G G39C G50C to G10C U26C A45G A65C, the yeast fitness rises from 0.545 to 0.635.

Going from C11G C30A U47G U53C to C11G C24A G48C U54G C55U C66U, the yeast fitness falls from 0.597 to ≤ 0.5.

C11A U53A G67A and C11A G18A G58A U64C cannot be ordered by yeast fitness: ≤ 0.5 for the first, ≤ 0.5 for the second.

First: C11A A15U A21U A36C A37U
Second: C11G U16A C22U A45U
The yeast fitness of the first is higher: 0.56 for the first, ≤ 0.5 for the second.

C11U A14G A57G U59C A69U and C11G C24U A45C C55U cannot be ordered by yeast fitness: ≤ 0.5 for the first, ≤ 0.5 for the second.

C11A C31A G38U G44C A65G and C11A C24G U47G G68C cannot be ordered by yeast fitness: ≤ 0.5 for the first, ≤ 0.5 for the second.

Going from C11A G48A U54A to C11G G48A, the yeast fitness falls from 0.584 to 0.582.

Going from C11A G68U to C11A G17C A36G G41C U53C C61A G68A, the yeast fitness falls from 0.54 to ≤ 0.5.

G10C U16G C31A U32G C66A and C11G C27G C66U cannot be ordered by yeast fitness: ≤ 0.5 for the first, ≤ 0.5 for the second.

G10C G51C A65U and C11A C30U C33G U64C cannot be ordered by yeast fitness: ≤ 0.5 for the first, ≤ 0.5 for the second.

Going from G10C U13A C31A C62U to C11A A70U, the yeast fitness rises from ≤ 0.5 to 0.581.

G10U U26C G39A A65C and C11G C31G A36U cannot be ordered by yeast fitness: ≤ 0.5 for the first, ≤ 0.5 for the second.

C11G A14U U59G and C11G C24G C60A G68A cannot be ordered by yeast fitness: ≤ 0.5 for the first, ≤ 0.5 for the second.

G10C U19A C66U and C11A A43G G50C G56C A65G cannot be ordered by yeast fitness: ≤ 0.5 for the first, ≤ 0.5 for the second.

First: C11G C24G C27U C55U
Second: C11G U47A G52A G58C G63C C66G
The yeast fitness of the first is lower: 0.55 for the first, 0.664 for the second.

First: C11A C24G C49U
Second: C11A A42C C62A
The yeast fitness of the first is higher: 0.588 for the first, ≤ 0.5 for the second.

Going from C11G C33A A42C to C11G C24U U28C A42G C60U C62G, the yeast fitness falls from 0.7 to ≤ 0.5.

C11G G12C A20C C24G A37G G68A A69C and C11A U13A C31G A65C cannot be ordered by yeast fitness: ≤ 0.5 for the first, ≤ 0.5 for the second.

First: C11G U54C
Second: C11G C29A A40U G52A
The yeast fitness of the first is higher: 0.512 for the first, ≤ 0.5 for the second.

First: C11A G51A C66G
Second: C11A C22G
The yeast fitness of the first is lower: ≤ 0.5 for the first, 0.623 for the second.

Compared with C11A C33U C49U C60G, C11G C60G G67C is higher in yeast fitness: ≤ 0.5 for the first, 0.667 for the second.

Going from C11G A15C G48C C55G G67C A70U to C11G C24G C27A U28C A65U, the yeast fitness rises from ≤ 0.5 to 0.533.

C11A C24U C60A and C11G A15C G38C C49G cannot be ordered by yeast fitness: ≤ 0.5 for the first, ≤ 0.5 for the second.

Going from C11A U19A A42U A45C C55U A69C to C11A A21G C33G A36U G44A U59C, the yeast fitness falls from 0.538 to ≤ 0.5.

G10C U16G A43C G51C and C11A C33A A40G A43G cannot be ordered by yeast fitness: ≤ 0.5 for the first, ≤ 0.5 for the second.

Compared with G10C G50A, C11A C46U A70G is lower in yeast fitness: 0.76 for the first, 0.56 for the second.

C11G A15G C24G C46G G67A and C11G U16A C29U cannot be ordered by yeast fitness: ≤ 0.5 for the first, ≤ 0.5 for the second.

C11G G50U C62G and G10C U26A U59C C66U cannot be ordered by yeast fitness: ≤ 0.5 for the first, ≤ 0.5 for the second.

First: C11G U35A C62A C66G
Second: C11G U47A G48A
The yeast fitness of the first is lower: ≤ 0.5 for the first, 0.58 for the second.

First: C11A A43G A69U
Second: C11G A21C G56A
The yeast fitness of the first is higher: 0.582 for the first, ≤ 0.5 for the second.

C11A U19G A36G U54C U64C G67A and C11G A15U U16C C24G A40G C62U A70C cannot be ordered by yeast fitness: ≤ 0.5 for the first, ≤ 0.5 for the second.

C11G A21U C24U and C11G A14U A43U G48A cannot be ordered by yeast fitness: ≤ 0.5 for the first, ≤ 0.5 for the second.

Compared with C11G C29A, C11G C24A U28G A36G G63A is lower in yeast fitness: 0.518 for the first, ≤ 0.5 for the second.

First: C11G G39C
Second: C11G A15U C31A A70C
The yeast fitness of the first is higher: 0.6 for the first, ≤ 0.5 for the second.

With C11A C27U C33U U35C A57U the yeast fitness was ≤ 0.5.
